The source of these data is ChEMBL document CHEMBL1121573, “2-(Aminomethyl)phenols, a new class of saluretic agents. 1. Effects of nuclear substitution” (J Med Chem, 1980).

Where “and” joins values, the source holds several entries; their conditions need not be identical. Equal entries are not always repeated.

Data set [1] can be described thus: Compound administered orally at a dose of 5 mg/kg was evaluated for salidiuretic activity measured as sodium ion excretion in Rat. Conditions: Urine; call rule not given here. Also noted: dose 5 mg/kg. In kind it is organism-based. The procedure, abridged: (§1)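 Female Charles-River rats (150–170 g), overnight on sugar diet with water ad libitum. Compound dissolved in DMF, diluted with water containing Tween 80 (final 4% DMF), given po in 5.0 mL; concurrent vehicle placebo. Three rats per metabolism cage; 0–5 h urine analysed for Na+, K+, Cl-. Values: mequiv × 100 per cage, geometric means of three cages per dose; scored 0–6 by Na+.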

Data set [2] concerns Canis familiaris. Briefly: Compound administered intravenously at a dose of 5 mg/kg was evaluated for salidiuretic activity measured as sodium ion excretion in Dog; act above 5 mg/kg. The format is ADME, organism-based, Canis lupus familiaris, Urine. Conditions: in vivo, iv. The gist of the method: (§2)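 Conditioned female mongrel dogs, postabsorptive, water-loaded (500 mL po) 1 h before sodium pentobarbital anesthesia (30 mg/kg iv). Bladder catheter; creatinine 4 g sc; phosphate–mannitol buffer pH 7.4 infused (3.0 mL/min) throughout. […] Urine Na+ measured; response scored 0–6.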

Data set [3] is described as follows: Evaluated for salidiuretic activity measured as sodium ion excretion in Rat, administered orally at a dose of 16.5 mg/kg. Conditions: Urine. The format is organism-based. More on the design: dose 16.5 mg/kg. The gist of the method:
as §1

Data set [4] has as its system Rattus norvegicus. Briefly: Evaluated for salidiuretic activity measured as sodium ion excretion in Rat, administered orally at a dose of 50 mg/kg. The format is functional, Urine. More on the design: unit not given beside the values. Conditions: route oral. The procedure, abridged:
as §1

Data set [5] relates to Rattus norvegicus. Briefly: Compound administered orally at a dose of 81 mg/kg was evaluated for salidiuretic activity measured as sodium ion excretion in Rat. The format is ADME, organism-based, Urine. Also noted: dose 81 mg/kg, route oral; unit not given beside the values. Conditions: in vivo, po. The gist of the method: as §1
Data set [6] deals with Canis familiaris. The data set is described as follows: Compound administered intravenously was evaluated for salidiuretic activity measured as sodium ion excretion in Dog; Value ranges from 800-899. The format is ADME, organism-based, Canis lupus familiaris, Urine. The note with it: in vivo, iv. The gist of the method:
as §2

Data set [7] has as its system Rattus norvegicus. The data set is described as follows: Oral diuretic activity was evaluated by measuring K+ excretion in Rat at 27 mg/kg […] (0-5 hr). In kind it is ADME, organism-based, Urine. Also noted: dose 27 mg/kg. The procedure, abridged:
(§3)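 Female Charles-River rats (150–170 g) were kept overnight on a sugar diet with water ad libitum. Test substance was dissolved in DMF and diluted with water containing Tween 80 to a final 4% DMF vehicle, then given po in 5.0 mL. Rats were housed three per metabolism cage, and 0–5 h urine was assayed for Na⁺, K⁺ and Cl⁻ alongside concurrent placebo groups. Values are mequiv × 100 per cage, geometric means of three cages per dose.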

Data set [8] has as its system Rattus norvegicus. The data set is described as follows: Oral diuretic activity was evaluated by measuring Na+ excretion in Rat at 81 mg/kg […] (0-5 hr). The format is ADME, organism-based, Urine. More on the design: dose 81 mg/kg. Conditions: in vivo.
In data set [9] the test system is Rattus norvegicus. Briefly: Oral diuretic activity was evaluated by measuring Cl- excretion in Rat at 81 mg/kg after po administration (0-5 hr). Conditions: in vivo.
Data set [10] deals with Rattus norvegicus. Briefly: Oral diuretic activity was evaluated by measuring K+ excretion in Rat at 9 mg/kg […] (0-5 hr). In kind it is ADME, organism-based, Urine. More on the design: dose 9 mg/kg. The gist of the method:
as §3

In data set [11] the test system is Rattus norvegicus. Briefly: Oral diuretic activity was evaluated by measuring Cl- excretion in Rat at 27 mg/kg […] (0-5 hr). More on the design: dose 27 mg/kg. The note with it: in vivo. The format is ADME, organism-based, Urine.
For data set [12], the system named is Rattus norvegicus. Briefly: Oral diuretic activity was evaluated by measuring Cl- excretion in Rat at 9 mg/kg […] (0-5 hr). Conditions: in vivo. More on the design: dose 9 mg/kg. The format is ADME, organism-based, Urine. The gist of the method:
as §3

The subject of data set [13] is Rattus norvegicus. Briefly: Oral diuretic activity was evaluated by measuring K+ excretion in Rat at 81 mg/kg after […] (0-5 hr). The format is ADME, organism-based, Urine. More on the design: dose 81 mg/kg. The procedure, abridged: as §3
Data set [14] concerns Rattus norvegicus. Briefly: Oral diuretic activity was evaluated by measuring Na+ excretion in Rat at 27 mg/kg […] (0-5 hr). In kind it is ADME, organism-based, Urine. More on the design: dose 27 mg/kg. The note with it: in vivo. The procedure, abridged:
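Female Charles-River rats (150–170 g) were kept overnight on a sugar diet with water ad libitum. Compound was dissolved in DMF, then diluted with water containing Tween 80 (3 drops/100 mL) to a final 4% DMF, and given po in 5.0 mL. Rats were housed three per metabolism cage. Urine from 0–5 h was analysed for Na+, K+ and Cl−, with concurrent placebo controls. Values are mequiv × 100 per cage, geometric mean of three cages per dose.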

The species entered for data set [15] is Rattus norvegicus. The data set is described as follows: Time taken for the decrease in arterial pressure was measured. The format is functional, Artery.

In the case of `NCc1cc(Cl)cc(Cl)c1O`, the Diuretic activity in data set [1] is 0.4; in data set [2] it was “active above 5 mg/kg”; in data set [3] it was 0.6; in data set [4], 1.8; in data set [5] it was 2.4.

Molecule `CC(C)(C)c1cc(CN)c(O)c(C(=O)O)c1.Cl` gave a Diuretic activity in data set [6] of 800.

Consider `NNc1nncc2ccccc12` [HYDRALAZINE], for which the Diuretic activity amounted to 0.07 in [7]; 0.17 in data set [8]; 0.01 in data set [9]; 0.27 in [10]; 0.02 in [11]; 0.02 in [12]. Further, the figures for the Diuretic activity in data set [13] and in data set [14] were 0.11 and 0.04, respectively. Moreover, the Duration in [15] was 8 h and 18 h.
